TPT1 inh: inhibitors of Candida albicans tRNA 2'-phosphotransferase TPT1; recombinant caTPT1, FP RNA substrate dephosphorylation; inhibition, % at 5 µM; 0.81% of 300,000 active;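 active = inhibition above the mean of all tested compounds plus 3 SD, set per screening campaign, cut at about 24% in these data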
IDE cell activ: activators of human insulin-degrading enzyme in cells; P14735; HEK cells, FAbeta-B cleavage, fluorescence polarization; 0% vehicle, 100% cell-free pure enzyme wells; activation, % at 5.96 µM; 0.073% of 340,000 active; AID 493087;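 active = activation above the mean of all tested compounds plus 3 SD, set per screening campaign, cut at about 17% in these data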
CSN deneddyl inh: CSN deneddylation inhibition; Q92905; Purified CSN, SCF-Nedd8-OG deneddylation, fluorescence polarization; inhibition, % at 12.5 µM; 0.38% of 360,000 active;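 active = pattern-corrected inhibition above about 35%, with an unprinted fluorescence ratio check between 0.5 and 1.5, limit read from the data, passing the limit was not always enough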
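Assay system: Purified human Csn5 enzyme expressed in HEK293T cells | Amount: Enzyme 0.24 nM | Measured by: Fluorescence polarization readout | Medium: Tris/NaCl/DTT buffer, pH 7.5 | Compound dosing: One concentration, 12.5 µM, 0.25% DMSO | Times: 90 min incubation of compound, enzyme and substrate at room temperature | Control set: no-enzyme wells high, enzyme-with-substrate wells low | Read-out: % inhibition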
Rpn11 inh: Rpn11 (human) deubiquitinase inhibition | O00487 | human 26S proteasome, Ub4-pepOG fluorescence polarization; 20S core pre-blocked with epoxomicin | inhibition, % at 20 µM | 0.59% of 360,000 active | AID 588493;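 active = inhibition at 20 µM, scaled to each plate's controls, above about 33%, limit read from the data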
IDE inh: inhibits human insulin-degrading enzyme in HEK cells | P14735 | FAbetaB cleavage, fluorescence polarization | inhibition, % at 5.59 µM | 0.41% of 320,000 active;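 active = percent inhibition above the average of all tested compounds plus 3 SD, set per screening campaign, cut at about 16% in these data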;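 note: IDE supplied by intact live HEK cells; FP after avidin binding of uncleaved biotin substrate so inhibition keeps polarization high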
HNF4A DNA FP: change in binding of human HNF4 alpha to DNA; P41235; HNF4a-FITC DNA binding, fluorescence polarization, 1 h; activity change, % at 10 µM; 0.3% of 360,000 active; AID 1224865; in the data active = activity change above about 30%, passing the limit was not always enough
CSN deneddyl val: Csn5 (human) deneddylation inhibition, single-concentration validation; inhibition, % at 16.6 µM; shares compounds with CSN deneddyl inh; 62% of 540 active; AID 720654; Csn5 deneddylation of SCF-Nedd8OG, fluorescence polarization, 90 min; in the data active = inhibition above about 50%
MMP2 cntr CSN: MMP-2 (human) inhibition, counter-screen for CSN hits. recombinant MMP-2, FRET substrate fluorescence, 60 min. inhibition, % at 16.6 µM. 33% of 540 active. AID 720655. shares compounds with CSN deneddyl inh;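 active = corrected plate-normalized z-score of 5 or more, or -5 or less, or inhibition of 15% or more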
Target sequence (P08253 whole entry, looked up): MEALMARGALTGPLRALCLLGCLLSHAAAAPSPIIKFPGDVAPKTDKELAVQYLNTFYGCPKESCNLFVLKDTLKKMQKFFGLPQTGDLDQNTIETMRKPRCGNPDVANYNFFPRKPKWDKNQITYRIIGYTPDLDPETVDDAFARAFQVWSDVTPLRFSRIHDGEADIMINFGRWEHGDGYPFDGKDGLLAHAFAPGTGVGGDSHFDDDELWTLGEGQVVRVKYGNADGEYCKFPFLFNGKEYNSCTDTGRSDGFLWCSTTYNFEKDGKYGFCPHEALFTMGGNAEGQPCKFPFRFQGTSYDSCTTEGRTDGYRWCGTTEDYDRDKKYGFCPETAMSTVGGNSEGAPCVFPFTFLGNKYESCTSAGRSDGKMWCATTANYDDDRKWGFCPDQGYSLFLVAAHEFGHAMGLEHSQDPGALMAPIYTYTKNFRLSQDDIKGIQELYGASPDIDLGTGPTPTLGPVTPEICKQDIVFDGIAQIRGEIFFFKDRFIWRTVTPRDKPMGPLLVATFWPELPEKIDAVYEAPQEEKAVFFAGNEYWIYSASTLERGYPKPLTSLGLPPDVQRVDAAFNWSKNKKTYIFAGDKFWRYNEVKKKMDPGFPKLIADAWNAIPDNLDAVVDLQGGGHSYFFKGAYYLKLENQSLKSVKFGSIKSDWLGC
Thrombin cntr: counter-screen for CSN deneddylation inhibitors: bovine thrombin inhibition; shares compounds with CSN deneddyl inh; bovine thrombin cleavage of Ub4-pepOG, fluorescence polarization; inhibition, % at 16.6 µM; 49% of 540 active; AID 720656;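 active = inhibition at or above a set limit, with a fluorescence interference ratio between 0.5 and a set maximum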
HNF4a DNA conf: change in binding of human HNF4 alpha to DNA, retest. activity change, % at 12.5 µM. 99% of 210 active. HNF4A-FITC DNA binding, fluorescence polarization, 1 h. shares compounds with HNF4A DNA FP; call rule not given here
Hits are given with their value; 0 = inactive; - = no result given; ! = not active in a repeat. In the library only some 1.7% were active in any assay of this set; here they are far more common.

SMILES	TPT1 inh	IDE cell activ	CSN deneddyl inh	Rpn11 inh	IDE inh	HNF4A DNA FP	others
COc1ccc(/C=N/NC(=O)c2ccccc2OC)cc1COc1ccccc1[N+](=O)[O-]	0	0	101	0	0	83	HNF4a DNA conf=60
Cc1ccccc1-c1cc2nc(Oc3cccc(F)c3)n(C)c(=O)c2s1	-	-	0	0	-	0
CCC(C)N1CCN(S(=O)(=O)c2ccc3ccccc3c2)CC1 (stereo not given)	0	0	0	0	0	0
CCN1CCN(Cc2ccc(NC(=O)c3ccc(C)c(NC(=O)c4c[nH]c5cc(C(F)(F)F)ccc5c4=O)c3)cc2C(F)(F)F)CC1	0	0	78!	0	0	55	CSN deneddyl val=90;MMP2 cntr CSN=0;Thrombin cntr=0
O=C(Cn1cc(/C=N/NC(=O)c2cccc3ccccc23)c2ccccc21)Nc1ccc(F)cc1	0	0	0	-	0	46	HNF4a DNA conf=90
COc1ccc(S(=O)(=O)N2C[C@H]3CON(C)[C@H]3C[C@H]2c2ccc(-c3cc4ccccc4o3)cc2)cc1	-	-	0	0	-	0
C=CCn1c(SCC(=O)NNC(=O)Nc2ccc(C)cc2)nnc1-c1ccccc1	0	0	0	0	0	0
CC(=O)NN1C(=O)/C(=C/c2ccc(Br)o2)SC1=S	0	0	51	0	0	60	CSN deneddyl val=96;MMP2 cntr CSN=19;Thrombin cntr=34
CN(C)c1ccc(C=NN2C(=O)CSC2=S)c(Cl)c1	-	-	60	-	-	87	HNF4a DNA conf=88
CN1C/C(=C/c2ccncc2)C(=O)/C(=C/c2ccncc2)C1	0	0	0	0	0	0
O=C(N/N=C/c1ccc(-c2ccc([N+](=O)[O-])cc2)o1)[C@H]1C[C@@H]1c1ccccc1	0	0	0	-	0	65	HNF4a DNA conf=74
CC1CC(C)C(=NNC(N)=O)C(C(O)CC2CCC(=O)NC2=O)C1 (stereo not given)	-	0	0	0	-	0
N#Cc1c(NC(=O)CSc2ncnc3sccc23)oc(-c2ccco2)c1-c1ccco1	0	0	51	0	0	0	CSN deneddyl val=64;MMP2 cntr CSN=0;Thrombin cntr=0
CC(=O)NCCCc1nc2ccccc2n1Cc1cc(C)ccc1C	0	0	0	0	0	0
Cc1ccc(OCC(=O)NNC(=O)C2CSC3(C)CCC(=O)N23)cc1C (stereo not given)	-	0	0	0	-	0
Cc1cc(=O)oc2c(CN3CCCC3)c(O)c(Cl)cc12	0	0	0	0	0	0
COC(=O)C[C@H]1CC[C@H](NC(=O)c2ccc(F)cc2)[C@@H](CO)O1	-	-	0	-	-	0
NS(=O)(=O)c1ccc(-c2ccc(/C=C3\C(=O)Nc4ccccc43)o2)cc1	0	-	-	-	0	-
O=C(c1ccc(CSc2ccc(Cl)cc2)o1)N1CCOCC1	-	-	0	0	-	0
CC(=O)NC(c1cccc(F)c1)c1nc(-c2csc3ccccc23)cs1 (stereo not given)	-	-	0	0	-	0
CCOC(=O)N(C)c1c(CC)nc2c(OCc3ccc(F)cc3)cccn12	-	-	0	0	-	0
O=C(Cc1ccc(Cl)cc1)Nc1ccc(NC(=O)c2ccccc2)cc1	0	0	0	0	0	0
O=C(NC1CCCCC1)C(c1cc2ccccc2o1)N1CCOCC1 (stereo not given)	-	-	0	0	-	0
COc1ccc(CNC(=O)CC[C@H]2O[C@@H](n3ccc(=O)[nH]c3=O)[C@H](O)[C@@H]2O)cc1	-	-	0	0	-	0
Cc1cc(N2CCN(C)CC2)ccc1NC(=O)c1cccc(S(=O)(=O)N2CCc3ccccc3C2)c1	0	0	108	0	0	0	CSN deneddyl val=53;MMP2 cntr CSN=0;Thrombin cntr=0
SMILES	TPT1 inh	IDE cell activ	CSN deneddyl inh	Rpn11 inh	IDE inh	HNF4A DNA FP	others
O=C(N/N=C\C=C\c1ccc(Br)cc1)c1ccc2c(c1)OCO2	0	0	49	116	0	50	HNF4a DNA conf=62
O=C1C(=O)c2c(ccc3ccccc23)-c2ccccc21	-	0	40	0	-	0	CSN deneddyl val=84;MMP2 cntr CSN=0;Thrombin cntr=0
COc1ccc(-c2oc3c(c2-c2cnc(OC)nc2)C(O)CC3)cc1 (stereo not given)	-	-	0	-	-	0
CN(C)c1ccc(/C=N/NC(=O)c2cc(-c3ccc4c(c3)OCO4)n[nH]2)cc1	0	0	42	-	0	47	HNF4a DNA conf=59
CC(C)=CCCC(C)c1cc(C(=O)NCCc2ccc(O)cc2)c(N)s1 (stereo not given)	-	-	0	-	-	52	HNF4a DNA conf=39
O=C(O)c1ccc(-n2cccc2/C=C2/SC(=O)N(CC(=O)N3CCCC3)C2=O)cc1	0	0	43	0	0	0	MMP2 cntr CSN=31;Thrombin cntr=0
CNc1ccc(Br)cc(C(=O)/C=C/c2ccc3c(c2)OCO3)c1=O	0	0	44	0	0	0	CSN deneddyl val=71;MMP2 cntr CSN=0;Thrombin cntr=20
CN(/C=C/C(=C\C=[N+](C)c1ccccc1)OCCCS(=O)(=O)[O-])c1ccccc1	0	0	0	-	0	87	HNF4a DNA conf=106
O=C(CCN1C(=O)/C(=C/c2ccco2)SC1=S)Nc1ccc(O)cc1C(=O)O	-	0	43	0	-	0	CSN deneddyl val=77;MMP2 cntr CSN=0;Thrombin cntr=0
C#CCOCCOCCOCCNc1nc(N2CCN(C(=O)[C@H](CCCCN)n3cc(CN)nn3)CC2)nc(N2CCN(C(=O)[C@H](CCCCN)n3cc([C@@H](N)[C@H](C)CC)nn3)CC2)n1	-	0	99	0	0	96	HNF4a DNA conf=99
c1ccc(CN2CCN(C3=Nc4cccc5cccc3c45)CC2)cc1	-	0	0	0	-	0
CCOC(=O)C1=C(C)NC(=O)NC1c1ccc(NC(C)=O)cc1 (stereo not given)	0	0	0	0	0	0
COc1ccc(CN2C[C@@H](CO)O[C@@H](n3cnc4c(N(C)C)ncnc43)C2)cc1	-	-	0	0	-	0
CC(C)C1Cc2[nH]c(=S)[nH]c(=O)c2C(c2ccc(F)cc2)O1 (stereo not given)	-	-	0	0	-	0
C[C@@H]1CN([C@H](C)CO)S(=O)(=O)c2ccc(C#CC3CCCC3)cc2O[C@H]1CN(C)C(=O)Cc1ccccc1	-	-	0	0	-	0
CCOc1ccc(CNC(=O)C2CCN(c3nnc(C)c4c(C)n(-c5ccc(C)cc5)nc34)CC2)cc1	0	0	0	-	0	45	HNF4a DNA conf=50
Cc1noc(/C=C/N(C)C)c1S(=O)(=O)N1CCN(c2ccccc2)CC1	0	0	0	0	0	0

Bioassay records deposited in PubChem by several laboratories.
